Source: PMC7217345 (Annals of Oncology, 2020)

How the values were obtained:
pERK = test: IHC for pERK expression in tumour biopsies; assay type: in vivo, human; conditions: with enzalutamide, including two of the responders
[1] = tested on: patients with metastatic castration-resistant prostate cancer; test: Treatment-related adverse events; assay type: in vivo, human; conditions: Total N=15, with enzalutamide
Procedure, shortened: (§1)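 Open-label, single-centre 3+3 escalation in mCRPC. Capivasertib was given b.i.d. 4/7, starting at 320 mg with predefined escalation and de-escalation. A 7-day cycle 0 (single dose on D1) preceded 28-day cycles of capivasertib plus enzalutamide 160 mg daily. MTD/RP2D was the highest level with ≥6 patients and <1/3 with DLT. AEs were graded by CTCAE v4.0 from first dose to 30 days post-discontinuation. All treated patients were included.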

[2] = tested on: patients with metastatic castration-resistant prostate cancer; test: Phase I dose escalation; assay type: in vivo, human
Procedure, shortened: as §1

pSer9 GSK3β = test: Pharmacodynamics: phosphorylated Ser9 GSK3β in platelet-rich plasma; assay type: in vivo, human; conditions: 400 mg alone (cycle 0)
Procedure, shortened: (§2)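 mCRPC patients took a single capivasertib dose on cycle 0 day 1, followed by PK and PD sampling. Combination with enzalutamide 160 mg daily began at C1D1, with capivasertib b.i.d. on a 4/7 schedule. Platelet-rich plasma and hair follicles were assayed for pSer9 and total GSK3β and for pThr246 and total PRAS40. Statistics used one-way ANOVA with […] and Dunnett's tests, with P<0.05 as significant.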

pThr246 PRAS40 = test: Pharmacodynamics: phosphorylated Thr246 PRAS40 in hair follicles; assay type: in vivo, human
Procedure, shortened: as §2

[3] = Plasma pharmacokinetics of capivasertib; assay type: in vivo, human
Procedure, shortened: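 Venous blood was sampled serially up to 48 h post-dose on C0D1 (capivasertib alone) and on C2D1, C2D4 and C2D11 (with enzalutamide). Cmax, Tmax and AUC8h were derived. Geometric means of dose-normalised Cmax and AUC8h were compared between cycle 2 and cycle 0.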

patients = conditions: 4 days on and 3 days off every week (4/7); cited from earlier work
[4] = tested on: metastatic prostate cancer patients; conditions: overall population; marked benefit for PTEN loss; cited from earlier work

SMILES: NC1(C(=O)N[C@@H](CCO)c2ccc(Cl)cc2)CCN(c2nc[nH]c3nccc2-3)CC1 [capivasertib]
- pERK expression by IHC, post-treatment vs baseline (pERK): increased after treatment in three patients
- Hyper-glycaemia, Grade 3/4 [1]: 26.7%
- patients experiencing a DLT (maculopapular rash) ([2]; 400 mg b.i.d., with enzalutamide): 1/6
- RP2D (recommended phase II dose) ([2]; 4/7 schedule, with enzalutamide 160 mg daily): 400 mg b.i.d.
- fatal SAEs ([2]; all dose levels): no fatal SAEs
- patients with dosing interruption or reduction ([2]; beyond cycle 1, six of fourteen patients): 42.9%
- dosing interruptions or reductions due to AEs ([2]; during the DLT period, five of nine patients): 55.6%
- AEs judged to be treatment-related ([2]; of 259 AEs, safety population): 42.5%
- AEs reported ([2]; safety population, all dose levels): 259
- mean decrease in pGSK3β compared with baseline (pSer9 GSK3β; 2 h after dose): 56%
- mean decrease in pGSK3β compared with baseline (pSer9 GSK3β; 4 h after dose): 44%
- mean decrease in pGSK3β compared with baseline (pSer9 GSK3β; 8 h after dose): 22%
- mean percentage reduction in PRAS40 (pThr246 PRAS40; 320 mg with enzalutamide): −34%
- mean percentage reduction in PRAS40 (pThr246 PRAS40; 320 mg without enzalutamide): 38%
- mean percentage reduction in PRAS40 (pThr246 PRAS40; 400 mg with enzalutamide): 22%
- mean percentage reduction in PRAS40 (pThr246 PRAS40; 400 mg without enzalutamide): 23%
- mean percentage reduction in PRAS40 (pThr246 PRAS40; 480 mg with enzalutamide): 40%
- mean percentage reduction in PRAS40 (pThr246 PRAS40; 480 mg without enzalutamide): 26%
- patients in whom enzalutamide decreased both Cmax and AUC ([3]; compared with capivasertib monotherapy): 11 out of 13
- approximate mean decrease of Cmax and AUC ([3]; cycle 2 (with enzalutamide) compared with cycle 0 (monotherapy)): ~40%
- single-agent recommended phase II dose (RP2D) (patients): 480 mg b.i.d.

SMILES: CC(C)NC[C@@H](C(=O)N1CCN(c2ncnc3c2[C@H](C)C[C@H]3O)CC1)c1ccc(Cl)cc1 [ipatasertib]
- rPFS, abiraterone with vs without ipatasertib [4]: improved rPFS
